Bioassay records: PubChem BioAssay, Johns Hopkins Ion Channel Center
Sampled rows, rich in hits. Any-hit rate of the full collection: about 3.8%.
KCNQ1 block: inhibitors of human KCNQ1 potassium channel; P51787; CHO-K1 KCNQ1, FluxOR thallium flux fluorescence; hits give high values; B-score at 10 µM; 310,000 compounds, 1.3% hits;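 active = compounds whose thallium flux B-score, printed positive for inhibition, exceeds three library SD while starting fluorescence stays within three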;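 also: channel opened by potassium depolarization with thallium stimulus after 20 min compound exposure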
Target sequence (P51787 whole entry, looked up): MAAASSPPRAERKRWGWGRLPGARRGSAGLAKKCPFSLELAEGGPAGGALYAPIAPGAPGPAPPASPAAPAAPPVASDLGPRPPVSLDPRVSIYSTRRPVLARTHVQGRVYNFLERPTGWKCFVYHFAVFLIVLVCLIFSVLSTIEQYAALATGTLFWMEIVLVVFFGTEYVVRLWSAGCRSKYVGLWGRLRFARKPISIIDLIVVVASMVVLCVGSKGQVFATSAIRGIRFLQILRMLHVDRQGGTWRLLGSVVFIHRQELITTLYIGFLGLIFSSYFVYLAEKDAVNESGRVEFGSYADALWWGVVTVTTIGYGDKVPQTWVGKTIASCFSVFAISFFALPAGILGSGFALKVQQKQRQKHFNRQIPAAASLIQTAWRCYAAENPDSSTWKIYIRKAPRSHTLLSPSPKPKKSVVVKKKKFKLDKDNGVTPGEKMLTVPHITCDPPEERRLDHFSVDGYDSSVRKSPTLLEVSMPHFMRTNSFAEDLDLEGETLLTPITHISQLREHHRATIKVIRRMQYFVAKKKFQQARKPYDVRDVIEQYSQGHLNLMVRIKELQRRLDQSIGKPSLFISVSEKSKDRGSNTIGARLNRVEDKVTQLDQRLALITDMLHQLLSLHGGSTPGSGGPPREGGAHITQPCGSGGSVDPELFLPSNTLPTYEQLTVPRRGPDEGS
Kir21 inh: inhibitors of mouse Kir2.1 inward-rectifier potassium channel | HEK293-Kir2.1, FluxOR thallium flux fluorescence; hits give low values | 310,000 compounds, 0.85% hits | AID 1672 | B-score at 10 µM;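 active = fluorescence ratio B-score at or below minus 3 SD of library scores, with starting-brightness B-score within 2 SD, cut at about -4.2 in these data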;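 also: channel flux triggered by added potassium and thallium sulfate stimulus; B-score of peak minus minimum fluorescence over baseline after thallium stimulus; more negative B-score means stronger Kir2.1 block with less thallium influx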
hERG rescue: compounds protecting human hERG from proarrhythmic drug block; Q12809; CHO-hERG, FluxOR thallium flux, dofetilide IC70 present; activation (rescue from dofetilide block), less the hit threshold, % at 10 µM; 310,000 compounds, 0.51% hits; AID 1511;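 active = activation above the mean of controls blocked by dofetilide plus 5 SD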;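 also: thallium influx through hERG after potassium depolarization seen as dye fluorescence rise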
KCNQ1 act: potentiates or activates the human KCNQ1 potassium channel; P51787; B-score at 10 µM; 310,000 compounds, 0.35% hits; CHO-K1 KCNQ1, thallium flux FluxOR fluorescence; hits give high values;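 active = fluorescence ratio B-score, a plate-corrected score, at least three library SD, with initial intensity B-score within 5 SD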
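Schedule – 37 °C overnight plating, 90-min dark dye load, 20-min compound pretreatment · System – stable KCNQ1 CHO-K1 line · Probe or stimulus – thallium- and potassium-containing depolarizing buffer · Measured by – kinetic FluxOR fluorescence, 10 s baseline plus 110 s post-stimulus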
KCNK9 block: blocks the human KCNK9 two-pore domain potassium channel; HEK293 KCNK9, FluxOR thallium flux fluorescence; hits give low values; 310,000 compounds, 1.2% hits; B-score at 10 µM; Q9NPC2;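 active = ratio B-score over 3 SD below the library mean, with starting fluorescence within 5 SD of its mean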;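 also: negative B-score means less thallium flux so channel inhibition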
KCNK3 inh: human KCNK3 channel inhibition, primary screen | O14649 | B-score at 10 µM | 340,000 compounds, 0.84% hits | CHO-KCNK3 thallium flux, FluxOR fluorescence; hits give low values;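 active = B-score under library mean minus 4 SD, starting fluorescence ratio at most library mean plus 5 SD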;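 also: more negative B-score means stronger inhibition of thallium flux through KCNK3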
KCNQ1 block val: human KCNQ1 channel inhibition, validation assay. KCNQ1 cell line, FluxOR thallium flux fluorescence. 1,600 compounds, 93% hits. inhibition, % at 10 µM. shares compounds with KCNQ1 block;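 active = primary screen active, with duplicate mean exceeding buffer control mean plus 3 SD of buffer wells, cut at about 28% in these data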;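 also: 0% = buffer control ratio and 100% = XE991 inhibitor control ratio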
CHO Tl flux: activity in parental CHO cells lacking KCNQ1; parental CHO-K1, FluxOR thallium flux fluorescence ratio; hits give low values; zero means no signal rise above baseline; shares compounds with KCNQ1 block; 1,600 compounds, 21% hits; fluorescence ratio (Tl flux) at 10 µM;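 active = mean of duplicate thallium-flux fluorescence ratios in parental host cells more than 5 SD below the buffer control mean, cut at about 0.38 in these data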;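 also: ratio is peak minus minimum fluorescence divided by baseline fluorescence; actives read low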
KCNQ1 APC inh: blocks human KCNQ1 current in automated patch clamp; shares compounds with KCNQ1 block; KCNQ1-CHO cells; calls only at 10 µM; 490 compounds, 20% hits; AID 624120;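 active = KCNQ1 current drop exceeding 3 SD of negative control wells, seen in both duplicate runs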;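 also: steady state current during a 2 s step from -80 to +40 mV; negative values mean current inhibition and positive values mean potentiation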
KCNQ2 inh: selectivity of KCNQ1 inhibitors: inhibition of rat KCNQ2 channel; KCNQ2 cells, FluxOR thallium flux fluorescence; shares compounds with KCNQ1 block; inhibition, % at 10 µM; 1,600 compounds, 71% hits;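 active = mean percent inhibition of the KCNQ2 thallium signal more than 5 SD above the buffer-only control wells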;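 also: KCNQ2 expressed in CHO cells; 0% = buffer control wells and 100% = XE-991 inhibitor control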
KCNQ1-KCNE1 inh: KCNQ1 inhibitor that also blocks human KCNQ1/KCNE1 channel | shares compounds with KCNQ1 block | AID 652147 | 1,600 compounds, 77% hits | inhibition, % at 10 µM | KCNQ1/KCNE1 cells, FluxOR thallium flux fluorescence;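 active = mean percent inhibition of duplicate wells above the buffer-only control mean plus 3 SD of those controls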;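 also: 0% = buffer only wells and 100% = XE-991 inhibitor control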
KCNK9 inh conf: confirmation of human KCNK9 potassium channel inhibitors | inhibition, % at 10 µM | HEK293 KCNK9 cells, FluxOR thallium flux fluorescence | shares compounds with KCNK9 block | 4,900 compounds, 43% hits;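 active = thallium signal inhibited by more than 5 SD of the compound-free buffer control wells, on both duplicate plates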;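 also: 0% = assay buffer control wells without compound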
Kir21 sel: selectivity of KCNK9 modulators against mouse Kir2.1; shares compounds with KCNK9 block; 4,900 compounds, 4% hits; inhibition, % at 10 µM; Kir2.1 cells, FluxOR thallium flux fluorescence;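 active = thallium signal drop more than 5 SD beyond the mean of the no-compound control wells, seen in both duplicate plates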;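 also: signal is fluorescence rise after thallium addition divided by baseline fluorescence; plate controls were assay buffer only for no effect and full block by chlorpromazine control for full effect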
HEK293 Tl ctr: second check of KCNK9 modulator effects in non-induced HEK293 cells | FluxOR thallium flux | inhibition, % at 10 µM | shares compounds with KCNK9 block | AID 492997 | 4,900 compounds, 40% hits;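 active = thallium signal drop beyond 5 SD of the untreated control mean, on both duplicate plates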;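 also: plate controls were buffer only IC0 wells for no effect and SID17386958 at its maximal inhibitory level for full effect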
KCNK3 inh conf: human KCNK3 channel inhibition, confirmation assay. AID 651638. shares compounds with KCNK3 inh. ratio percent of control, % at 10 µM. 2,400 compounds, 99% hits. CHO-KCNK3 thallium flux, FluxOR fluorescence; 0% buffer, 100% carvedilol maximal block;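 active = ratio percent of control, averaged over triplicates, above buffer control mean plus 5 SD, cut at about 64% in these data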;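 also: ratio is the fluorescence rise from min to max over baseline after thallium stimulus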
KCNK3 uninduced: KCNK3 inhibitor counter-screen hit in non-induced cells. non-induced KCNK3 parental cells, FluxOR thallium flux; hits give low values. thallium flux ratio (lower = more inhibition) at 10 µM. 2,400 compounds, 40% hits. shares compounds with KCNK3 inh;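 active = thallium flux ratio, averaged over three wells, more than 5 SD below the buffer control mean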;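 also: host cells are CHO cells without KCNK3 induction; ratio is peak minus trough fluorescence over baseline then normalized to buffer controls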
Starred values were filed as active, the others as inactive; i = inactive; . = no result shown; + = active, no number.

SMILES	KCNQ1 block	Kir21 inh	hERG rescue	KCNQ1 act	KCNK9 block	KCNK3 inh	KCNQ1 block val	CHO Tl flux	KCNQ2 inh	KCNQ1-KCNE1 inh	KCNK3 inh conf	KCNK3 uninduced	others
CC(C(=O)NCC1CCCCC1)N(C)Cc1ccc(Cl)cc1 (stereo unspecified)	9*	-1.66	-18.1	i	-7.17*	-9.72*	75.5*	0.376*	68.7%*	98.5%*	105.3*	i
Cc1nc(N2CCN(Cc3ccc4c(c3)OCO4)CC2)c2cc(-c3ccccc3)sc2n1	7*	-1.3	-19.4	i	i	-10.1*	118.0*	0.412	111.0%*	130.0%*	94.7*	i	KCNQ1 APC inh=i
CSc1ccc(CN(C)C(C)C(=O)NCC2CCCCC2)cc1 (stereo unspecified)	6*	-0.56	-7.3	i	i	-9.36*	65.5*	0.472	69.0%*	79.5%*	95.3*	i
CCOC(=O)C1=C(C)OC(N)=C(C#N)C1c1cccs1 (stereo unspecified)	i	-2.5	-5.5	i	i	i	.	.	.	.	.	.
O=C(Nc1ccccc1)Nc1cccc2cccnc12	i	-0.3	-6.8	i	i	i	.	.	.	.	.	.
Cc1cc(-c2ccc(C(C)C)c(S(=O)(=O)N3CCOc4ccccc43)c2)on1	7*	0.83	-7.9	i	-6.66*	-11.5*	96.0*	0.391	82.7%*	107.0%*	110.7*	i	KCNQ1 APC inh=i
N#CC1=C(N)NC(SCc2ccc(Br)cc2)=C(C#N)C12CCCCC2	18*	0.02	-12.8	i	-6.84*	-11.7*	139.5*	0.307*	114.7%*	159.0%*	125.7*	0.129*
O=C(N/N=C/c1ccccn1)c1cccc(NC(=O)c2ccccc2Cl)c1	i	0.74	-3.8	i	i	i	.	.	.	.	.	.
O=[N+]([O-])c1cccc(NC(=S)N2CCN(S(=O)(=O)c3ccccc3)CC2)c1	i	-1.07	-8.1	i	i	i	.	.	.	.	.	.
CCCN1CCc2c(sc(NC(=O)c3ccc(S(=O)(=O)N(C)c4ccccc4)cc3)c2C(=O)NC)C1	15*	-0.14	-30.4	i	i	-8.99*	144.0*	0.281*	i	+	171.3*	0.0547*
COCC(C)N1C(=O)Cc2c1nc(N)c1c(N)nc(N3CCN(c4ccccc4F)CC3)c(C#N)c21 (stereo unspecified)	6*	0.67	-22.4	i	-10.7*	i	151.5*	0.493	i	+	114.7*	0.147*	KCNQ1 APC inh=i;KCNK9 inh conf=62.0%*;Kir21 sel=i;HEK293 Tl ctr=i
CCC1(C)Cc2ccccc2-c2nc(NN)[nH]c(=O)c21 (stereo unspecified)	i	-0.87	-9.7	i	i	i	.	.	.	.	.	.
CCOc1ccc(CCNC(=O)c2ccc3nc(CC)c(CC)nc3c2)cc1	i	0.33	-6.0	i	i	i	.	.	.	.	.	.
CNc1ccccc1C(C)(C)c1cc(-c2cccc(Br)c2)no1	6*	0.61	-22.1	i	i	-10.7*	121.5*	0.457	106.0%*	117.0%*	121.0*	0.15*	KCNQ1 APC inh=i
COc1ccc2nc3c(cc2c1)c(NC(=O)c1cccs1)nn3CC(C)C	6*	0.98	-14.4	i	-8.96*	-9.84*	143.5*	0.287*	126.7%*	+	93.7*	0.148*	KCNK9 inh conf=i;Kir21 sel=i;HEK293 Tl ctr=i
Cc1cccc(C)c1NC(=O)c1sccc1SCC#N	i	-0.3	-4.9	i	i	i	.	.	.	.	.	.
CC(C(=O)NCC1CCCCC1)N(C)Cc1ccc(Br)cc1 (stereo unspecified)	8*	-0.06	-6.5	i	i	-15*	69.0*	0.391	92.0%*	66.0%*	120.7*	0.156*
CCn1c(Cn2nnc(-c3ccccc3)n2)nnc1SCC(=O)Nc1cccc(C(C)=O)c1	i	-2.43	-4.5	i	i	i	.	.	.	.	.	.
COCc1cc(C)n(CC(=O)NC(C)c2ccccc2)c(=O)c1C#N (stereo unspecified)	i	-1.79	-3.0	i	i	i	.	.	.	.	.	.
Cc1ccc(C(=O)CCCn2nnc(-c3cccnc3)n2)cc1C	i	0.18	-5.1	i	i	i	.	.	.	.	.	.	KCNK9 inh conf=i;Kir21 sel=i;HEK293 Tl ctr=i
O=C(CNCc1ccccc1Cl)Nc1ccccc1N1CCCCC1	7*	-0.36	-35.4	i	i	-8.95*	96.0*	0.404	115.0%*	109.0%*	113.7*	0.151*	KCNQ1 APC inh=+
CN(C)S(=O)(=O)c1cccc(COC(=O)c2ccc(Cl)cc2O)c1	7*	1.39	-24.5	i	-8.31*	-9.51*	121.0*	0.433	96.3%*	117.0%*	130.7*	i	KCNQ1 APC inh=i;KCNK9 inh conf=49.5%*;Kir21 sel=i;HEK293 Tl ctr=26.5%*
CCCCNC(=S)Nc1ccc(Oc2ccccc2)cc1	6*	-0.6	-22.1	i	-7.45*	-9.72*	39.0*	0.54	i	67.5%*	95.7*	i
CCN(CC)C1=N/C(=C\c2ccco2)C(=O)N1c1ccccc1	i	0.8	-12.3	i	i	i	.	.	.	.	.	.
